In ChEMBL document CHEMBL1122646, “Synthesis of pyridine derivatives of L-phenylalanine as antisickling reagents” (1984):

Key:
Assay type in all cases: functional
[1] = Antisickling activity and percentage of cells sickled after incubation in 3 mM solution under oxygen content 4.06% was reported at 30.8 mm of Hg pressure.
In short: (§1)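 Washed homozygous SS erythrocytes (HbF <8%, MCHC 33.5 g %, stored 4 °C, used within 24 h) at 1.0% hematocrit in PBS pH 7.2 (295 mosmol/kg, 0.5% w/v BSA) with 3 mM compound. Incubated 1 h at 37 °C with rotation. Cells were air-exposed 10 min, deoxygenated with 4.06% O2/4.4% CO2/N2, or deoxygenated with N2 alone. PO2 measured, then anaerobic fixation, 30 min RT.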

[2] = Antisickling activity and percentage of cells sickled after incubation in 3 mM solution under oxygen content 20.1% was reported at normal atmospheric pressure.; in short: as §1
[3] = Aantisickling activity and percentage of cells sickled after incubation in 3 mM solution under oxygen content 0.0% was reported.; in short: as §1
[4] = Effect of 3 mM of compound on homozygous sickle cells at a total oxygen saturation of 47% and estimates of volume fraction of HbS polymer present was determined.
In short: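 Homozygous SS cells (MCHC 33.9 g %) at 1% Hct with 3 mM compound, deoxygenated at 37 °C with 4.06% O2 gas (47% total O2 saturation per O2 affinity curve in PBS pH 7.392). Suspension forced through a 5-μm polycarbonate membrane at 3.1 cmHg. Passed cells weighed after 5-6 min, corrected for interstitial solvent with 3H-methoxyinulin. R = deoxygenated/oxygenated recovered weight. fp calculated with Cp 0.69 g/cm3 and Cs0 0.164 g/cm3.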

[5] = Antisickling activity and change in mean corpuscular hemoglobin ratio was reported at a concentration of 1.35 mM.
In short: (§2)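 Erythrocytes incubated with compound as in the morphological assay (PBS pH 7.2, 295 mosmol/kg, 0.5% BSA, 37 °C) but at 10% hematocrit. Triplicate readings on each of three aliquots taken 1 to 3 h after exposure. Lysis and cyanomet-Hb conversion, then MCHC read on a Coulter hemoglobinometer. Values averaged over nine measurements and expressed as MCHC0/MCHC.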

[6] = Antisickling activity and change in mean corpuscular hemoglobin ratio was reported at a concentration of 3.65 mM.; in short: as §2
[7] = Antisickling activity and change in mean corpuscular hemoglobin ratio was reported at a concentration of 2.55 mM.; in short: as §2
[8] = Antisickling activity and change in mean corpuscular hemoglobin ratio was reported at a concentration of 4.80 mM.; in short: as §2

Row | Compound | Cells sickled [1] | Cells sickled [2] | Cells sickled [3] | fp [4] | Ratio [5] | Ratio [6] | Ratio [7] | Ratio [8]
1 | Cl.Cl.NC(Cc1ccccc1)C(=O)Nc1ccncc1 (centres undefined) | 25.2% | 10.2% | 70.8% |  |  |  |  | 
2 | Cl.Cl.NC(Cc1ccccc1)C(=O)Nc1cccnc1 (centres undefined) | 23.6% | 11.4% | 59% | 0.24 | 1.05 | 1.13 | 1.07 | 1.17
3 | Cl.Cl.NC(Cc1ccccc1)C(=O)Nc1ccccn1 (centres undefined) | 32.6% | 9.1% | 71.1% | 0.24 | 1.04 | 1.11 | 1.08 | 1.15
